What all share (assay type): functional
The test system of test [1] is Staphylococcus aureus. Description: Antimicrobial activity against methicillin-sensitive Staphylococcus aureus ATCC 29213 after 14 to 16 hrs by serial micro-broth dilution method. In outline:
(§1)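 MIC by serial broth microdilution following NCCLS standards, in cation-adjusted Mueller-Hinton broth. Final inoculum ~5 × 10^5 CFU/mL. Plates incubated at 35 °C for 14–16 h without CO2.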
A general note: Broth dilution looks for growth in wells or tubes with falling amounts of substance.

Test [2] relates to Staphylococcus aureus. Description: Antimicrobial activity against methicillin-resistant Staphylococcus aureus ATCC 43300 after 14 to 16 hrs by serial micro-broth dilution method. In outline: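 Broth microdilution MIC following NCCLS standards, using cation-adjusted Mueller-Hinton broth in ambient air without CO2. The final inoculum was about 5 × 10^5 CFU/mL.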
For test [3], the system named is Staphylococcus epidermidis. As to the kind of experiment: Antimicrobial activity against Staphylococcus epidermidis ATCC 700578 after 14 to 16 hrs by serial micro-broth dilution method. In short, it runs like this: as §1
In test [4] the test system is Staphylococcus epidermidis. Description: Antimicrobial activity against Staphylococcus epidermidis ATCC 700582 after 14 to 16 hrs by serial microbroth dilution method. In short, it runs like this: as §1
Test [5] relates to Streptococcus pneumoniae. As to the kind of experiment: Antimicrobial activity against penicillin-sensitive Streptococcus pneumoniae ATCC 49619 after 14 to 16 hrs by serial microbroth dilution method. In short, it runs like this:
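MIC by NCCLS serial broth microdilution in cation-adjusted Mueller-Hinton broth II with lysed horse blood. Final inoculum ~5 × 10^5 CFU/mL. Incubated at 35 °C for 14–16 h in a CO2 incubator.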

The subject of test [6] is Streptococcus pneumoniae. Description: Antimicrobial activity against penicillin-resistant Streptococcus pneumoniae ATCC 51915 after 14 to 16 hrs by serial micro-broth dilution method. In short, it runs like this: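 Broth microdilution MIC following NCCLS standards, using cation-adjusted Mueller-Hinton broth II with lysed horse blood and incubation in a CO2 incubator. The final inoculum was about 5 × 10^5 CFU/mL.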

For another test, the system named is Enterococcus faecalis. As to the kind of experiment: Antimicrobial activity against vancomycin-sensitive Enterococcus faecalis ATCC 29212 after 14 to 16 hrs by serial microbroth dilution method. In outline:
as §1

For test [7], the system named is Haemophilus influenzae. Description: Antimicrobial activity against Haemophilus influenzae ATCC 49247 after 14 to 16 hrs by serial micro-broth dilution method. In outline: (§2)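 MIC by serial broth microdilution per NCCLS, in Haemophilus Test Medium. Final inoculum ~5 × 10^5 CFU/mL. Plates incubated at 35 °C for 14–16 h in a CO2 incubator.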
For test [8], the system named is Haemophilus influenzae. As to the kind of experiment: Antimicrobial activity against Haemophilus influenzae ATCC 49766 after 14 to 16 hrs by serial micro-broth dilution method. In outline: as §2
In the next test the test system is Escherichia coli. Description: Antimicrobial activity against Escherichia coli ATCC 25922 after 14 to 16 hrs by serial micro-broth dilution method. In short, it runs like this:
as §1

Values after ≈ are worked out from the molar mass of the structure shown.

Take `CCCCCCC/C(C)=C/C(=O)/C=C1\NC(=O)C(CCCC)O1` (stereo not given) [LIPOXAZOLIDINONE A]: the MIC with Staphylococcus aureus [1] stood at 0.9 µg/mL (≈ 2.8 µM); in the test on Staphylococcus aureus [2], 1 µg/mL (≈ 3.11 µM); in test [3] it was 0.5 µg/mL (≈ 1.56 µM); in test [4], 0.5 µg/mL (≈ 1.56 µM); with Streptococcus pneumoniae [5] it was 2.6 µg/mL (≈ 8.09 µM); in the test with Streptococcus pneumoniae [6], 4.7 µg/mL (≈ 14.6 µM). Further, the MIC against Enterococcus faecalis is 1 µg/mL (≈ 3.11 µM); in the test on Haemophilus influenzae [7], 12 µg/mL (≈ 37.3 µM); against Haemophilus influenzae [8] it was 12 µg/mL (≈ 37.3 µM); against Escherichia coli, above 32 µg/mL.
Consider `CCCCCC/C(C)=C/C(=O)/C=C1\NC(=O)C(CCCC)O1` (stereo not given) [LIPOXAZOLIDINE C], for which the MIC against Staphylococcus aureus [1] amounted to 4 µg/mL (≈ 13 µM); against Staphylococcus aureus [2] it was 3 µg/mL (≈ 9.76 µM); with Streptococcus pneumoniae [5], 10 µg/mL (≈ 32.5 µM); in the test with Enterococcus faecalis, 2 µg/mL (≈ 6.51 µM); with Haemophilus influenzae [7] it was 16 µg/mL (≈ 52 µM); in the test with Haemophilus influenzae [8], 5 µg/mL (≈ 16.3 µM). The molecule further returned an MIC in the test with Escherichia coli above 32 µg/mL.
Consider `CCCCCCC/C(C)=C/C(=O)/C=C1\NC(=O)C(CCCCC)O1` (stereo not given) [LIPOXAZOLIDINONE B], for which the MIC against Staphylococcus aureus [1] amounted to 6 µg/mL (≈ 17.9 µM); against Staphylococcus aureus [2], 1.5 µg/mL (≈ 4.47 µM); in test [3], 1.3 µg/mL (≈ 3.87 µM); in test [4], 0.8 µg/mL (≈ 2.38 µM); in the test with Streptococcus pneumoniae [5], 8 µg/mL (≈ 23.8 µM); with Streptococcus pneumoniae [6] it was 6 µg/mL (≈ 17.9 µM). Further, the MIC against Enterococcus faecalis is 3 µg/mL (≈ 8.94 µM); in the test with Haemophilus influenzae [7] it was 12 µg/mL (≈ 35.8 µM); with Haemophilus influenzae [8], 16 µg/mL (≈ 47.7 µM); against Escherichia coli, above 32 µg/mL.
As for `CC(=O)NC[C@H]1CN(c2ccc(N3CCOCC3)c(F)c2)C(=O)O1` [LINEZOLID], the MIC was 1.5 µg/mL (≈ 4.45 µM) with Staphylococcus aureus [2]; 1 µg/mL (≈ 2.96 µM) in test [3]; 1 µg/mL (≈ 2.96 µM) in [4]; 12 µg/mL (≈ 35.6 µM) with Haemophilus influenzae [7]; 12 µg/mL (≈ 35.6 µM) in the test with Haemophilus influenzae [8]; above 32 µg/mL with Escherichia coli.
Consider `CCCCCCC/C(C)=C/C(=O)CC(=N)OC(CCCC)C(=O)O` (stereo not given), for which the MIC with Staphylococcus aureus [1] is 24 µg/mL (≈ 70.7 µM); with Staphylococcus aureus [2] it was above 32 µg/mL; against Streptococcus pneumoniae [5], above 32 µg/mL; against Enterococcus faecalis, 32 µg/mL (≈ 94.3 µM); in the test with Haemophilus influenzae [7], above 32 µg/mL; against Haemophilus influenzae [8] it was above 32 µg/mL. Also, the MIC against Escherichia coli is above 32 µg/mL.

The values are drawn from ChEMBL document CHEMBL1141290, “Lipoxazolidinones A, B, and C: antibacterial 4-oxazolidinones from a marine actinomycete isolated from a Guam marine sediment” (2007).
